The conditions of data set [1]: cited from earlier work.
The target of another data set is bovine bc1 complex (Bos taurus, UniProt P00157+P13272). Put plainly: Ubiquinol-cytochrome c reductase activity of purified bc1 complex. The conditions noted are these: for Selectivity Coefficient (comparison in words): IC50 bovine enzyme divided by IC50 yeast enzyme, Fig. 5. The data set is classed as biochemical. The essentials: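 Bovine heart bc1 complex, 2.5 nM, in phosphate pH 7.0 buffer with sucrose, EDTA, azide, KCN, dodecylmaltoside and 40 µM cytochrome c at 23 °C. Enzyme preincubated 1 min with increasing test compound; started with decylbenzoquinol; cytochrome c reduction read at 550 vs 539 nm. Duplicates averaged. IC50 taken from titration curves; Selectivity Coefficient = bovine IC50 / yeast IC50.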

Another data set concerns malaria. Conditions: cited from earlier work.
A further data set concerns avian malaria. Conditions: cited from earlier work.
For data set [2], the target named is center P of the yeast cytochrome bc1 complex (Saccharomyces cerevisiae, UniProt P00163+P08067). Put plainly: Pre-steady-state oxidant-induced reduction of cytochrome b through center P. Conditions: 2 µM inhibitor, bc1 complex pre-reduced with quinol, 3 µM antimycin. The data set is classed as biochemical. The essentials: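 Then 3 µM antimycin and 2 µM test compound added, 1 min further. Rapid-mixed with 3 µM cytochrome c; stopped-flow rapid-scanning spectroscopy at 24 °C. Absorbance change at 562 and 578 nm extracted; 12–19 data sets averaged.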

In data set [3] the target is center N of the yeast cytochrome bc1 complex (Saccharomyces cerevisiae, UniProt P00163+P08067). Put plainly: Pre-steady-state reduction of cytochrome b through center N. The data set is classed as biochemical. Conditions: 2 µM NQ1, 3 µM stigmatellin, oxidized bc1 complex. The method in brief:
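Stopped-flow rapid scanning at 24 °C: 1 µM oxidized yeast bc1 complex with 3 µM stigmatellin, with or without 2 µM test compound. Rapid-mixed with 30 µM 2,3-dimethoxy-5-methyl-6-decyl-1,4-benzoquinol. Cytochrome b reduction followed as absorbance time course at 562 and 578 nm; 12–19 data sets averaged.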

Entries after “also recorded” stand apart in the source; their conditions may differ.

`CCCCCCC(C)CC1=C(O)C(=O)c2ccccc2C1=O` (centres unmarked) [S-10576]: the “metabolism and excretion in vivo” value in data set [1] is “terminal two carbons of the side chain are modified by oxidation and the resulting more water soluble compound is rapidly excreted”. Moreover, the “Selectivity Coefficient (comparison in words)” value on bovine bc1 complex was “greatest selectivity”. The “Selectivity Coefficient relative to that of atovaquone” value on bovine bc1 complex (Selectivity Coefficient = IC50 bovine enzyme divided by IC50 yeast enzyme) is approximately 10 fold. Besides, in the data set with malaria, the efficacy in humans entry is “ineffective”. Also, the “efficacy against avian malaria” value in the data set on avian malaria was “effective”.

`Cc1cccc2c1C(=O)C(O)=C(CC(C)CCCCCC(F)(F)F)C2=O` (centres unmarked) [NQ3, 2-OH-3-(2-Me-trifluorooctyl)-8-Me-naphthoquinone]: the “Selectivity Coefficient (comparison in words)” value at bovine bc1 complex is on record as “higher selectivity than atovaquone”.

On to `O=C1C(O)=C([C@H]2CC[C@H](c3ccc(Cl)cc3)CC2)C(=O)c2ccccc21` [atovaquone, 2-[trans-4-(4’-chlorophenyl)cyclohexyl]-3-hydroxy-1,4-hydroxynaphthoquinone, reference compound], for which, in data set [2], the “inhibition of oxidant-induced reduction of cytochrome b through center P” value is “greatly inhibited”.

For the compound `CCCCCCC(C)CC1=C(O)C(=O)c2c(C)cccc2C1=O` (centres unmarked) [NQ2, 2-OH-3-(2-Me-octyl)-8-Me-naphthoquinone], the “Selectivity Coefficient (comparison in words)” value on bovine bc1 complex is on record as “higher selectivity than atovaquone”.

On to `CC(CCCCCC(F)(F)F)CC1=C(O)C(=O)c2ccccc2C1=O` (centres unmarked) [NQ1, 2-OH-3-(2-Me-trifluorooctyl)-naphthoquinone], for which, on bovine bc1 complex, the “Selectivity Coefficient (comparison in words)” value is “higher selectivity than atovaquone”. Also, the “effect on cytochrome b reduction through center N” value in data set [3] was “no effect; also recorded: identical, superimposed kinetic traces in the presence and absence”. In addition, the “inhibition of oxidant-induced reduction of cytochrome b through center P” value in data set [2] is “completely inhibited”.
